Source: ChEMBL document CHEMBL4402576, “Discovery and Development of Small-Molecule Inhibitors of Glycogen Synthase” (J Med Chem, 2020)
Active and inactive are the calls of the source. The calls are words filed in the database; no cut-off is given here.

Columns and labels:
[1] = target: T1, Glycogen [starch] synthase, muscle (Homo sapiens) (UniProt P13807); test: Inhibition of C-terminal 6His-tagged wild type human GYS1 assessed as enzyme activity at 20 uM using UDPG as substrate in presence of 1 mM G-6-P by 14C-glucose incorporation assay relative to control; parameters: scale not given: the % may be the effect or the level left
T1 sequence (whole entry): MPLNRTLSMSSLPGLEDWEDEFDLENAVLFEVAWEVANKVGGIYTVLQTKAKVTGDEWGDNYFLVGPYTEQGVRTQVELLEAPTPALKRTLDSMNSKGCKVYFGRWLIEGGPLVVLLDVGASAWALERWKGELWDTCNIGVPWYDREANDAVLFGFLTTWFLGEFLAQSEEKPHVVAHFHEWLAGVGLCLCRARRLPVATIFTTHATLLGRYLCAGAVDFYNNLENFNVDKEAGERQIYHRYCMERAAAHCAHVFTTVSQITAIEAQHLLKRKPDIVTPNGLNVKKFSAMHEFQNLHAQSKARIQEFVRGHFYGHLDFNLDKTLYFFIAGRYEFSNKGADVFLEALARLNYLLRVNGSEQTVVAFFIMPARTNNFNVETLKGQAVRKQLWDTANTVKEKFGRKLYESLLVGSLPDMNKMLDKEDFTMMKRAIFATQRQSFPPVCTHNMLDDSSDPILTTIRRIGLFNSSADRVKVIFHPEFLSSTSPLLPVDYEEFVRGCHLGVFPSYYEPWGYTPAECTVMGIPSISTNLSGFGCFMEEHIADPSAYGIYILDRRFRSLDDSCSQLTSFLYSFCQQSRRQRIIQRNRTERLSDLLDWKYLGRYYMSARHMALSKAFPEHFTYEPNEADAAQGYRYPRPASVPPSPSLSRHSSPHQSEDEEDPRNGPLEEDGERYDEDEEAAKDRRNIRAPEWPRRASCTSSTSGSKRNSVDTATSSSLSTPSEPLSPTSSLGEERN

[2] = target: T2, Glycogen [starch] synthase, muscle (Homo sapiens, UniProt P13807); test: Inhibition of C-terminal 6His-tagged wild type human GYS1 using UDPG as substrate in presence of 1 mM G-6-P by 14C-glucose incorporation assay
T2 sequence (P13807 whole entry): T1 sequence (whole entry)
How it was run: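 Full-length wild-type hGYS1 with C-terminal 6×His tag in place of the intein-chitin binding domain, Ni-NTA purified. Glucose transfer from UDP-[14C]glucose into glycogen with 0.2 mM UDPG and 1 mM G6P. Controls contained 2% (v/v) DMSO. IC50 was fitted by four-parameter logistic. Values are mean ± SEM of at least three independent experiments in duplicate.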

[3] = Inhibition of recombinant His-tagged yeast GYS2P expressed in Escherichia coli BL21(DE3) cells using UDPG as substrate in presence of 0.04 mM G-6-P by 14C-glucose incorporation assay; parameters: species or system Saccharomyces cerevisiae
How it was run: (§1)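 His-tagged yeast Gsy2p, expressed in E. coli BL21(DE3) and purified by Ni-NTA then Q-sepharose. Radiochemical incorporation of glucose into glycogen with 0.3 mM UDPG, with or without 0.04 mM G6P. Controls contained 2% (v/v) DMSO. IC50 was fitted by four-parameter logistic. Values are mean ± SEM of at least three independent experiments in duplicate.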

[4] = target: T3, Glycogen [starch] synthase, muscle (Rattus norvegicus) (UniProt A2RRU1); test: Inhibition of glycogen synthase in rat-1 fibroblast cell lysates at 100 uM using 0.2 mM UDPG as substrate in presence of 1 mM G-6-P by 14C-glucose incorporation assay relative to control; type: subcellular; conditions: Lysate
T3 sequence (whole entry): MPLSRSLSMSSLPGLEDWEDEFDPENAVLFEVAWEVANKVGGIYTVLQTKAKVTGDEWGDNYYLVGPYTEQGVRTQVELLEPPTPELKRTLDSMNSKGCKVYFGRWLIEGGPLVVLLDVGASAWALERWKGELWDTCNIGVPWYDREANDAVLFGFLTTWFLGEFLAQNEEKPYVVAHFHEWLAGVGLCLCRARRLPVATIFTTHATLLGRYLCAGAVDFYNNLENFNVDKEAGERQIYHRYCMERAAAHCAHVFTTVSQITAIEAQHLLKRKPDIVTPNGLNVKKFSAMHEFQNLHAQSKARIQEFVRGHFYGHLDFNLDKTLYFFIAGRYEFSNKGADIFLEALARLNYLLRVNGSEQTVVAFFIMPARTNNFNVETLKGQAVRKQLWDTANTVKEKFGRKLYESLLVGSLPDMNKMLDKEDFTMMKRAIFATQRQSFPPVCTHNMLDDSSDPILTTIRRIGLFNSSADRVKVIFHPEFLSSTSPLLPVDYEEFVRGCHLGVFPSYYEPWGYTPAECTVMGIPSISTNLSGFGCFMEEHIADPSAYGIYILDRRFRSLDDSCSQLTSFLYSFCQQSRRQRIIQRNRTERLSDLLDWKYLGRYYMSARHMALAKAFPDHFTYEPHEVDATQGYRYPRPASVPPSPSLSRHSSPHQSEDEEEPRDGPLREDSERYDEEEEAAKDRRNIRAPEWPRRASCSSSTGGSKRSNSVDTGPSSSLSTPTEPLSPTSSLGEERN
How it was run: (§2)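 Lysates came from HEK293 cells stably expressing PTG (5.5 mM glucose αMEM, 10% FBS, hygromycin) or from Rat-1 cells (25 mM glucose DMEM, 10% FBS), grown 3–4 days to confluency. Cells were lysed by freezing, scraping and sonication in Tris/EDTA/EGTA/NaF buffer with protease inhibitors and Triton. Assays used 0.15 mg/mL (HEK293-PTG) or 0.75 mg/mL (Rat-1) lysate in 50 mM Tris-HCl pH 7.8 with 6.7 mg/ml glycogen and 2% DMSO. Read-out was [14C]glucose incorporation relative to DMSO control, in triplicate.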

[5] = target: T2, Glycogen [starch] synthase, muscle; test: Competitive inhibition of C-terminal 6His-tagged human GYS1 using UDPG as substrate in presence of G-6-P by 14C-glucose incorporation based Michaelis-Menton plot analysis
How it was run: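 Radiolabel transfer from UDP-[14C]glucose into glycogen. Inhibitor and UDPG concentrations were covaried. Data were fitted to competitive, non-competitive and uncompetitive models, and the model was chosen by goodness of fit and residuals. Controls contained 2% (v/v) DMSO. Values are mean ± SEM of three independent experiments, each in duplicate.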

[6] = Inhibition of recombinant yeast GYS2P Y513L mutant using UDPG as substrate in presence of 7.2 mM G-6-P by 14C-glucose incorporation assay; parameters: species or system Saccharomyces cerevisiae
How it was run: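 Yeast Gsy2p Y513L mutant, purified like the wild type. Assayed by 14C-glucose incorporation into glycogen with UDPG under saturating 7.2 mM G6P. IC50 curves used triplicate measurements, with three experiments performed.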

[7] = target: T1, Glycogen [starch] synthase, muscle (Homo sapiens); test: Inhibition of glycogen synthase in human HEK293 cell lysates overexpressing mouse PTG at 100 uM using 0.2 mM UDPG as substrate in presence of 1 mM G-6-P by 14C-glucose incorporation assay relative to control; type: subcellular; conditions: Lysate; how it was run: as §2
Homo sapiens [8] = species: Homo sapiens; test: Inhibition of C-terminal 6His-tagged human GYS1 delta634S8,11N mutant assessed as enzyme activity at 20 uM using UDPG as substrate in presence of 0.4 mM G-6-P by 14C-glucose incorporation assay relative to control; parameters: scale not given: the % may be the effect or the level left
Saccharomyces cerevisiae [9] = test: Inhibition of recombinant His-tagged yeast GYS2P expressed in Escherichia coli BL21(DE3) cells assessed as enzyme activity at 20 uM using UDPG as substrate in presence of G-6-P by 14C-glucose incorporation assay relative to control; parameters: scale not given: the % may be the effect or the level left
Homo sapiens [10] = species: Homo sapiens; test: Inhibition of C-terminal 6His-tagged human GYS1 delta634S8,11N mutant assessed as enzyme activity at 300 uM using UDPG as substrate in presence of 0.4 mM G-6-P by 14C-glucose incorporation assay relative to control; parameters: scale not given: the % may be the effect or the level left
[11] = Competitive inhibition of recombinant His-tagged yeast GYS2P expressed in Escherichia coli BL21(DE3) cells using UDPG as substrate in presence of G-6-P by 14C-glucose incorporation based Michaelis-Menton plot analysis; parameters: species or system Saccharomyces cerevisiae
How it was run: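 Ni-NTA then Q-Sepharose purified enzyme (5 μg/ml) assayed by radiolabelled glucose transfer from UDPG into glycogen. UDPG varied 0.2–8 mM with 7.2 mM G6P, covaried against fixed inhibitor levels, 2% (v/v) DMSO throughout. Data fitted to competitive, non-competitive and uncompetitive models, chosen by goodness-of-fit and residuals. Ki given as mean ± SEM of three independent experiments in duplicate.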

[12] = Competitive inhibition of recombinant His-tagged yeast GYS2P expressed in Escherichia coli BL21(DE3) cells using UDPG as substrate in absence of G-6-P by 14C-glucose incorporation based Michaelis-Menton plot analysis; parameters: species or system Saccharomyces cerevisiae
How it was run: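 Yeast Gsy2p at 5 μg/ml in a 14C-glucose incorporation assay. UDPG was varied from 0.2 to 8 mM without G6P, and inhibitor was covaried up to 0.8 mM. Data were fitted to competitive, non-competitive and uncompetitive models, and the model was chosen by goodness of fit and residuals. Controls contained 2% (v/v) DMSO. Values are mean ± SEM of three independent experiments in duplicate.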

[13] = target: T1, Glycogen [starch] synthase, muscle (Homo sapiens); test: Inhibition of glycogen synthase in human HEK293 cell lysates overexpressing mouse PTG at 100 uM using 0.2 mM UDPG as substrate in presence of 1 mM G-6-P by 14C-glucose incorporation assay; type: subcellular; conditions: Lysate; how it was run: as §2
Saccharomyces cerevisiae [14] = test: Inhibition of recombinant His-tagged yeast GYS2P expressed in Escherichia coli BL21(DE3) cells assessed as enzyme activity at 300 uM using UDPG as substrate in presence of G-6-P by 14C-glucose incorporation assay relative to control; parameters: scale not given: the % may be the effect or the level left
Homo sapiens [15] = species: Homo sapiens; test: Inhibition of C-terminal 6His-tagged human GYS1 delta634S8,11N mutant at 100 uM using UDPG as substrate in presence of 0.4 mM G-6-P by 14C-glucose incorporation assay relative to control
[16] = Inhibition of C-terminal 6His-tagged human GYS1 delta634S8,11N mutant using UDPG as substrate in presence of 0.4 mM G-6-P by 14C-glucose incorporation assay
How it was run: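 Truncated hGYS1 (residues 635–737 deleted, Ser8/Ser11→Asn, C-terminal 6×His, Ni-NTA purified; activation state ~0.2). Radiolabelled glucose incorporation into glycogen with 0.2 mM UDPG and 0.4 mM G6P. Controls contained 2% (v/v) DMSO. IC50 was fitted by four-parameter logistic. Values are mean ± SEM of at least three independent experiments in duplicate.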

[17] = target: T1, Glycogen [starch] synthase, muscle (Homo sapiens); test: Inhibition of C-terminal 6His-tagged wild type human GYS1 assessed as enzyme activity at 300 uM using UDPG as substrate in presence of 1 mM G-6-P by 14C-glucose incorporation assay relative to control; parameters: scale not given: the % may be the effect or the level left
[18] = Inhibition of recombinant His-tagged yeast GYS2P expressed in Escherichia coli BL21(DE3) cells using UDPG as substrate in absence of G-6-P by 14C-glucose incorporation assay; parameters: species or system Saccharomyces cerevisiae; how it was run: as §1
[19] = target: T3, Glycogen [starch] synthase, muscle (Rattus norvegicus); test: Inhibition of glycogen synthase in rat-1 fibroblast cell lysates at 100 uM using 0.2 mM UDPG as substrate in presence of 1 mM G-6-P by 14C-glucose incorporation assay; type: subcellular; conditions: Lysate; how it was run: as §2

| Compound | Activity [1] | IC50 [2] | IC50 [3] | inhibition [4] | Ki [5] | IC50 [6] | inhibition [7] | Activity (Homo sapiens [8]) | Activity (Saccharomyces cerevisiae [9]) | Activity (Homo sapiens [10]) | Ki [11] | Ki [12] | inhibition [13] | Activity (Saccharomyces cerevisiae [14]) | inhibition (Homo sapiens [15]) | IC50 [16] | Activity [17] | IC50 [18] | inhibition [19] |
| --- | --- | --- | --- | --- | --- | --- | --- | --- | --- | --- | --- | --- | --- | --- | --- | --- | --- | --- | --- |
| Oc1ccc(-c2c(-c3ccc(O)c(O)c3O)n[nH]c2C(F)(F)F)cc1 | -0.26% | 2.75 µM | 7.98 µM | 100% | 1310 nM | 33.6 µM | 100% | -1.01% | 0.97% | – | – | – | – | – | – | – | – | – | – |
| COc1cc(-c2c(-c3ccccc3)ncn2CCC2CCCN2C)ccc1O (racemic) | – | 875 µM | 263 µM | – | – | – | – | – | – | 46.5% | 370 µM | 290 µM | inactive | 36.5% | > 20% | 161 µM | 77.1% | 280 µM | inactive |
